The results in this text go back to ChEMBL document CHEMBL4513216, “Probing the Open Global Health Chemical Diversity Library for Multistage-Active Starting Points for Next-Generation Antimalarials” (ACS Infect Dis, 2020).

The series is described as follows: Toxicity liver stage against HepG2, at 10uM. Format: cell-based. More on the design: test concentration 10 uM, cell line HepG2-A16-CD81EGFP. As to conditions: human, HepG2-A16-CD81EGFP cells; read-out: INHIBITION
In outline:
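Uninfected HepG2-A16-CD81EGFP cells, 3 × 10^3 per well, 1536-well, plated on prespotted compound at 10 μM final, parasite-free screening media added to match infected plates; puromycin 10 μM positive, DMSO 0.5% negative; run in parallel with 48 h PbLuc assay at 37 °C, 5% CO2; viability by CellTiter-Glo luminescence, normalized to controls.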

Regarding `Clc1ccc(N2CCC(OCC3CCCCO3)CC2)nc1` (stereo unspecified), the cytotoxicity at 10 µM is -1.8%.
For the molecule `CCO[C@H]1CN(C)C[C@@H]1NC(=O)c1cc(C)nc2c(C)c(C)ccc12`, the cytotoxicity at 10 µM came out at 1.64%.
Take `Cn1nc(Br)c2c(NCCNc3ncccn3)ncnc21`: the cytotoxicity at 10 µM stood at 11.3%.
For `CC1CCN(c2nc3cn(-c4ccc5c(c4)OCO5)c(=O)c-3c[nH]2)CC1`, the cytotoxicity at 10 µM is -14%.
The value for `N#Cc1cccc(OCCN2CCOC(Cn3cccn3)C2)c1` (stereo unspecified) was -1.3%; that for `CC(C)c1nc(CS(=O)(=O)Cc2noc(C3CC3)n2)cs1` was 6.16%; that for `O=C1N(Cc2ccc(Cl)cc2)CCC12CCCNC2` (stereo unspecified) was -10.8%.
In the case of `C=C(C)CNc1ccc(C(=O)N(CC)Cc2nccn2C)cn1`, the cytotoxicity at 10 µM was -9.36%.
For `Cc1cc(F)c2c(c1)CCCN2S(=O)(=O)c1ncn(C)c1Cl`, the cytotoxicity at 10 µM was 1.99%.
As to `c1ccc(COCC2CNCc3nccn3C2)nc1` (stereo unspecified), the cytotoxicity at 10 µM is 14.4%.
On to `CC(C)c1cc(NC(=O)CN2CCc3cncnc3C2)on1`, for which the cytotoxicity at 10 µM was -8.83%.
Take `O=C(NCc1ccc(C(=O)O)o1)c1ccc(F)cc1`: the cytotoxicity at 10 µM worked out at 13.2%.
Next, `CCNC(=O)NC(=O)CSC(C)c1c(F)cccc1F` (stereo unspecified): 20.6%; `CCN1CC[C@@]2(C(=O)N3CCOCC3)CCN(C(=O)CC(C)C)CC[C@@H]12`: 3.56%.
`Cc1noc([C@@]23CCO[C@@H]2CCN(C(=O)c2c(C)noc2C)C3)n1`: the cytotoxicity at 10 µM was found to be 8.4%.
`Cn1ncc(C2CC(=O)NCc3nc4ccccn4c32)c1C1CC1` (stereo unspecified): the cytotoxicity at 10 µM amounted to 6.9%.
With `COCCNC(=O)C1(Cc2ccccc2-c2ccncc2)CCOCC1`, the cytotoxicity at 10 µM is -26.3%.
Turning to `CNC(=O)C1CCCCN1C(=O)c1csc(-c2ccccc2)n1` (stereo unspecified), the cytotoxicity at 10 µM was determined as 2%.
In the case of `N#Cc1nccnc1N1CCC(Cc2ccccc2)C1` (stereo unspecified), the cytotoxicity at 10 µM was -8.68%.
With `CCC(C)C(=O)N(Cc1ccccn1)C1CC1` (stereo unspecified), the cytotoxicity at 10 µM is -44.5%.
Next, `OC1(CNCCc2nc3c(s2)CCCC3)CCNC1` (stereo unspecified): 1.44%; `CC(Cn1ccnc1)NC(=O)Cc1ccc2c(c1)OCCO2` (stereo unspecified): -7.2%.
On to `O=C(c1cc(COc2ccc3c(c2)OCO3)[nH]n1)N1CCCC(O)C1` (stereo unspecified), for which the cytotoxicity at 10 µM is -8.07%.
As for `COc1ncnc(N(C)C)c1NC(=O)Cc1cc(F)ccc1F`, the cytotoxicity at 10 µM is -2.67%.
As for `Cc1nn(C)c(N2CCOCC2)c1CNCC1CCN(C2CC2)C1` (stereo unspecified), the cytotoxicity at 10 µM is -3.32%.
`CN1CC[C@]2(CN(S(C)(=O)=O)C[C@H]2c2ccccc2)C1=O`: the cytotoxicity at 10 µM was -120%.
In the case of `c1cc(CNCc2ccnc(N3CCOCC3)c2)c2c(c1)OCCCO2`, the cytotoxicity at 10 µM was 7.82%.
For `Cc1cnn(C2CCCN(C(=O)c3cc(-c4cccs4)n[nH]3)C2)c1` (stereo unspecified), the cytotoxicity at 10 µM was -7.83%.
With `O=C(c1cnccn1)N1CC[C@@H]2CO[C@@H](CN3CCCC3)[C@@H]2C1`, the cytotoxicity at 10 µM is -1.19%.
For `COc1cccc2ccc(N3CCC(O)(C(=O)O)CC3)nc12`, the cytotoxicity at 10 µM came out at 3.13%.
Regarding `Cc1cc(C)n(CCCNC(=O)C(C)NC(=O)CC2CCCCC2)n1` (stereo unspecified), the cytotoxicity at 10 µM is -1.06%.
On to `CC(c1cn2ncsc2n1)n1cc2[nH]cccc-2c1=O` (stereo unspecified), for which the cytotoxicity at 10 µM is -3.74%.
As for `CN(C)c1ccc(NC(=O)CN2CCS(=O)(=O)CC2)cn1`, the cytotoxicity at 10 µM was found to be 6.56%.
`Cc1nc(N)cc(C2CCN2CCOc2ccccc2)n1` (stereo unspecified): the cytotoxicity at 10 µM turned out to be 10%.
On to `COCc1noc(C2(c3ccc(F)cc3)CCOCC2)n1`, for which the cytotoxicity at 10 µM is -25.3%.
Next, `CCSCCNc1nc2c(s1)c(C)nn2C`: -0.145%.
`CN1CC(=O)N(c2cccc(F)c2)CC12CCN(Cc1cncn1C)C2` (stereo unspecified): the cytotoxicity at 10 µM was -0.791%.
Regarding `CC(C)c1noc(CCC(=O)NCC(c2ccco2)N2CCCC2)n1` (stereo unspecified), the cytotoxicity at 10 µM is -9.71%.
The value for `CNC(=O)c1cc2c(nc1NCC(C)C)CCN(S(=O)(=O)N(C)C)CC2` was -151%; that for `Cc1cnccc1N1CCCN(C(=O)CCn2ccnc2C)CC1` was -6.32%; that for `CN(C)Cc1nn(C)c2c1CCN(C(=O)c1cnccn1)C2` was -134%.
The value for `CCNC(=O)c1cn2cc(-c3ccccc3Cl)n(CC3CC3)c(=O)c2n1` was 4.63%; that for `CC(C)(C)OC(=O)N1CC(=O)N(Cc2ccco2)CC(O)C1` (stereo unspecified) was 4.11%; that for `Cn1cc(CN2CC[C@@H](O)[C@@H]2Cc2ccccc2)cn1` was -71.2%.
Regarding `Cc1cnn(CC2CCCCN2Cc2c(C)noc2C)c1` (stereo unspecified), the cytotoxicity at 10 µM was -11.2%.
As for `COCc1cc(N(C)CCC(O)c2ccccc2)n2nccc2n1` (stereo unspecified), the cytotoxicity at 10 µM is -2.49%.
On to `CC(=O)NCC(=O)N1CCc2c(CNc3ncccn3)cncc2C1`, for which the cytotoxicity at 10 µM was found to be 1.59%.
With `Cc1n[nH]c(C)c1CCN(C)c1ccc(-c2nc(C3CC3)no2)cn1`, the cytotoxicity at 10 µM stood at 2.08%.
With `CC(C)N1CCC(C(=O)N[C@H](C(=O)O)c2cccc(F)c2F)CC1`, the cytotoxicity at 10 µM was determined as 2.59%.
Regarding `CS(=O)(=O)N1CCN(c2ccnc(N3CCCC3)n2)CC1`, the cytotoxicity at 10 µM is -1.26%.
For `CC(C)(C)OC(=O)N[C@H]1CCN(c2cncc(Br)c2)C1`, the cytotoxicity at 10 µM was -52.8%.
Regarding `NC(=O)C(CNC(=O)CCc1ccccc1)Cc1ccc(F)cc1` (stereo unspecified), the cytotoxicity at 10 µM stood at 6.62%.
With `COCCN1CCN(CC(=O)N(C)Cc2ccsc2)CC1C` (stereo unspecified), the cytotoxicity at 10 µM was -127%.
Turning to `Cc1ccc(C(=O)N2C[C@@H]3C[C@@H](c4nnc(C5CC5)o4)O[C@@H]3C2)s1`, the cytotoxicity at 10 µM is -133%.
Regarding `CN(C)C(=O)COC1COC2(CCN(c3ncccn3)CC2)C1` (stereo unspecified), the cytotoxicity at 10 µM is -72.8%.
For the molecule `CC(C)CCN1C[C@@H]2C[C@H](C(=O)Nc3cccnc3)[C@H](C1)O2`, the cytotoxicity at 10 µM was -82.5%.
For `COc1cc(OC)cc(-c2noc(CC(N)c3ccccc3)n2)c1` (stereo unspecified), the cytotoxicity at 10 µM stood at 4.47%.
For the molecule `COc1ccc2nc(C3CC3)cc(C(=O)NCC(=O)N(C)C)c2c1`, the cytotoxicity at 10 µM was -3.41%.
Turning to `CCc1ccc(C(=O)NC2CCN(c3cnn(C)c3)C2=O)o1` (stereo unspecified), the cytotoxicity at 10 µM was -6.13%.
The value for `CN1CCCC(N(C)C(=O)c2ccc(NC(=O)c3cc[nH]n3)cc2)C1` (stereo unspecified) was 0.624%; that for `CCN(Cc1cccnc1)C1CCN(c2ccccc2)C1=O` (stereo unspecified) was -0.483%; that for `CN(Cc1ccccc1)CC(O)Cn1cnc2ccccc2c1=O` (stereo unspecified) was -5.02%.
Regarding `CCN1CCCN(C(=O)c2ccc(NC(=O)CC(C)C)c(C)c2)CC1`, the cytotoxicity at 10 µM was -8.04%.
On to `CC(CCSc1ccccc1)N1CCN(C(=O)c2ccccc2O)CC1` (stereo unspecified), for which the cytotoxicity at 10 µM amounted to 8.97%.
On to `Cc1nccn1CCC1CCCCN1C(=O)c1ccc(N(C)C)cc1` (stereo unspecified), for which the cytotoxicity at 10 µM turned out to be 0.811%.
`Cc1cc(C)c(C(=O)N2CCn3nc(C(=O)NCCN(C)C)cc3C2)[nH]1`: the cytotoxicity at 10 µM is -0.53%.
Turning to `Cc1noc(C)c1CNCC1CCN(CC(O)c2ccccc2)CC1` (stereo unspecified), the cytotoxicity at 10 µM was -0.65%.
For the molecule `COCCNC(=O)c1nnc2ccc(N3CCOCC3)cc2n1`, the cytotoxicity at 10 µM was 10.8%.
As for `c1ccc(OCCN2CCC(c3cnccn3)CC2)cc1`, the cytotoxicity at 10 µM worked out at 7.56%.
For `CCc1noc(CN(CC)Cc2cc3ccc(F)cc3[nH]c2=O)n1`, the cytotoxicity at 10 µM was determined as 2.24%.
For the molecule `CC(C)Oc1cccc(F)c1C(C(=O)O)N1CCCN(C)CC1` (stereo unspecified), the cytotoxicity at 10 µM came to 0.992%.
Consider `Cc1noc(C)c1CN1CCOCC12CCN(c1ncccn1)CC2`, for which the cytotoxicity at 10 µM was -104%.
For the molecule `Cc1ccccc1-n1cc(CN(C)C[C@@H]2CCCN3CCCC[C@H]23)cn1`, the cytotoxicity at 10 µM was -3.09%.
Next, `CN1[C@@H](c2ccccc2)[C@@H](C(=O)NCc2ccccn2)C[C@@]1(C)C(=O)O`: -3.8%.
Turning to `Cc1ccc(NC2CCN(C(=O)COc3cccnc3)CC2)nn1`, the cytotoxicity at 10 µM is 1.3%.
Take `CC(=O)N1CCN(c2cc(C3CN(C)CCO3)nc(C)n2)CC1` (stereo unspecified): the cytotoxicity at 10 µM stood at 1.05%.
As to `O[C@@]1(CNCCCNc2cccnc2)CCCN2CCCC[C@@H]21`, the cytotoxicity at 10 µM is -3%.
For `CCN1CCN(C(=O)c2ccn(C)c(=O)c2)CC1`, the cytotoxicity at 10 µM was determined as 8.66%.
`CC(NC(=O)c1cccnc1N(C)C)c1ccccc1Cl` (stereo unspecified): the cytotoxicity at 10 µM was -4.97%.
For the molecule `CC(C)NC(=O)CS(=O)(=O)Cc1coc(-c2ccc(F)cc2)n1`, the cytotoxicity at 10 µM is -6.6%.
Next, `Cc1ccsc1C(=O)N1CC(C(=O)N2CCOCC2)C2(CCOCC2)C1` (stereo unspecified): 1.47%; `CCC1(CO)CCCN(C(=O)c2cc(COc3cccc(F)c3)[nH]n2)C1` (stereo unspecified): 5.31%; `CSc1ncccc1C(=O)N1C[C@@H]2CC[C@H]1CN(C(C)=O)C2`: 4.99%.
As for `CC(=O)N1CCCC1c1ccc(C(=O)N2CCOCC2)s1` (stereo unspecified), the cytotoxicity at 10 µM worked out at 6.92%.
Regarding `Cc1ccc(F)c(S(=O)(=O)NCc2cccc(C(=O)N3CCCC3)c2)c1`, the cytotoxicity at 10 µM is -11.1%.
For the molecule `COc1cccc(CNC(C)C)c1OCc1ccc(C)cc1`, the cytotoxicity at 10 µM was determined as 0.438%.
As for `CCNc1ncc(C)c(-c2cnn(C)c2)n1`, the cytotoxicity at 10 µM was -3.73%.
Regarding `CN1CCN(CC[C@@H]2CC[C@H](O)[C@@H](C(=O)Nc3ccccc3)O2)CC1`, the cytotoxicity at 10 µM was -7.1%.
`COc1cccc(OCC2CCCN(Cc3ncc[nH]3)C2)c1` (stereo unspecified): the cytotoxicity at 10 µM worked out at 4.97%.
As to `Cc1n[nH]c(C)c1-c1c(C#N)c(N)nc2c1CCc1[nH]ccc1-2`, the cytotoxicity at 10 µM worked out at 2.83%.
For the molecule `c1ccc(CCN2CCCC(c3noc(C4CC4)n3)C2)cc1` (stereo unspecified), the cytotoxicity at 10 µM is -3.62%.
For the molecule `Cc1ccc(C(NC(=O)Cc2nc3ncccn3n2)C2CC2)cc1` (stereo unspecified), the cytotoxicity at 10 µM stood at 5.06%.
The value for `CCOCCNCc1cc(O)c2cc(C)ccc2n1` was -2.04%; that for `OCCOCc1n[nH]c2c1CN(Cc1cccs1)C2` was 6.65%.
For the molecule `Cc1cc(N2CCC(N(C)C(=O)c3ccc(C#N)cc3)CC2)nc(C)n1`, the cytotoxicity at 10 µM came to 26.7%.
Take `COc1ccc(-n2nnc(C(=O)NCC3CCCCC3)n2)cc1`: the cytotoxicity at 10 µM was 1.01%.
